{"data": "Experimental data from different studies", "observed": "enzyme activity", "action": "inhibitor", "HDAC8": "Histone deacetylase 8 (HDAC8, Homo sapiens, UniProt Q9BY41)", "PARP10": "Protein mono-ADP-ribosyltransferase PARP10 (PARP10, Homo sapiens, UniProt Q53GL7)", "Seed linoleate 13S-lipoxygenase-1": "Seed linoleate 13S-lipoxygenase-1 (Glycine max, UniProt P08170)", "HDAC1": "Histone deacetylase 1 (HDAC1, Homo sapiens, UniProt Q13547)", "note": "Protocols differ between the studies behind these lines."}
{"SMILES": "O=C(NO)c1ccc(Cn2cnc3c(Nc4ccc(F)c(Cl)c4)ncnc32)cc1", "target": "HDAC8", "IC50 [nM]": 154}
{"SMILES": "O=c1[nH]c2c(nnn2C2CCCCC2)c2ccccc12", "target": "PARP10", "IC50 [nM]": "> 10000"}
{"SMILES": "O=C(NO)c1ccc(Cn2cnc3c(Nc4cccc([N+](=O)[O-])c4)ncnc32)cc1", "target": "HDAC8", "IC50 [nM]": 118}
{"SMILES": "Cc1ccc(Cn2nnc3c4ccc(C(F)(F)F)cc4c(=O)[nH]c32)cc1", "target": "PARP10", "IC50 [nM]": "> 10000"}
{"SMILES": "C=C(C)[C@@H]1CC[C@]2(C)CC[C@]3(C)[C@H](CC[C@@H]4[C@@]5(C)CC[C@H](O)C(C)(C)[C@@H]5CC[C@]43C)[C@@H]12", "target": "Seed linoleate 13S-lipoxygenase-1", "IC50 [nM]": 110000}
{"SMILES": "COc1ccc(Nc2ncnc3c2ncn3Cc2ccc(C(=O)NO)cc2)cc1", "target": "HDAC8", "IC50 [nM]": 112}
{"SMILES": "COc1ccc(N(Cc2csc(-c3ccc(Cl)cc3)n2)C(=O)CCCCCC(=O)NO)cc1", "target": "HDAC1", "IC50 [nM]": 1}
{"SMILES": "O=C(O[C@@H]1COC(=O)c2cc(O)c(O)c(O)c2-c2c(cc(O)c(O)c2O)C(=O)O[C@H]1[C@@H]1OC(=O)c2cc(O)c(O)c(O)c2-c2c(O)c(O)c(O)c3c2C(=O)O[C@H]1[C@@H]3O)c1cc(O)c(O)c(O)c1", "target": "Seed linoleate 13S-lipoxygenase-1", "IC50 [nM]": 36200}
{"SMILES": "O=C(CCCCc1ccc(CO)cc1)C(F)(F)C(F)(F)F", "target": "Cytosolic phospholipase A2 (PLA2G4A, Homo sapiens, UniProt P47712)", "IC50 [nM]": 121000}
{"SMILES": "COc1ccc(N(Cc2nc(-c3cccc(Cl)c3)cs2)C(=O)CCCCCC(=O)NO)cc1", "target": "HDAC1", "IC50 [nM]": 4.9}
{"SMILES": "Nc1cnccc1Nc1ccc(Cl)c(Cl)c1", "target": "Uracil-DNA glycosylase (UNG, Homo sapiens, UniProt P13051)", "IC50 [nM]": "> 100000"}
{"SMILES": "Cc1ccc(S(=O)(=O)NNc2ccc([N+](=O)[O-])cc2[N+](=O)[O-])cc1", "target": "Polyunsaturated fatty acid 5-lipoxygenase (ALOX5, Homo sapiens, UniProt P09917)", "IC50 [nM]": 1330}
{"SMILES": "O=c1[nH]c2c(nnn2-c2ccccc2)c2ccc(F)cc12", "target": "PARP10", "IC50 [nM]": "> 10000"}
{"SMILES": "Nc1ccccc1NC(=O)c1ccc(Cn2cnc3c(Nc4ccc(Cl)cc4)ncnc32)cc1", "target": "HDAC1", "assay": "fluorescence", "IC50 [nM]": 14.1}
{"SMILES": "COc1ccc(N(Cc2csc(-c3ccccc3Cl)n2)C(=O)CCCCCC(=O)NO)cc1", "target": "HDAC1", "IC50 [nM]": 2.1}
{"SMILES": "c1c(N2CCCC2)nc(N2CCCC2)nc1N1CCNCC1", "target": "Caspase-5 (CASP5, Homo sapiens, UniProt P51878)", "conditions": "with preincubation", "IC50 [nM]": 138}
{"SMILES": "COc1ccc(N(Cc2nc(-c3ccc(C)cc3)cs2)C(=O)CCCCCC(=O)NO)cc1", "target": "HDAC1", "IC50 [nM]": 2.6}
{"SMILES": "CCCCCn1nnc2c3ccccc3c(=O)[nH]c21", "target": "PARP10", "IC50 [nM]": 182}
{"SMILES": "COc1ccc(N(Cc2csc(-c3ccccc3)n2)C(=O)CCCCCC(=O)NO)cc1", "target": "HDAC1", "IC50 [nM]": 1.1}
{"SMILES": "Cc1ccccc1Cn1nnc2c3ccc(F)cc3c(=O)[nH]c21", "target": "PARP10", "IC50 [nM]": "> 10000"}
{"SMILES": "COc1ccc(N(Cc2csc(-c3ccc(C)cc3)n2)C(=O)CCCCCC(=O)NO)cc1", "target": "HDAC1", "IC50 [nM]": 0.8}
{"SMILES": "Cc1ccc(Cn2cc(-c3ccccc3C(N)=O)nn2)cc1", "target": "PARP10", "IC50 [nM]": "> 10000"}
{"SMILES": "CC(C)COc1ccc(N(Cc2nc(-c3ccccc3)cs2)C(=O)CCCCCC(=O)NO)cc1", "target": "HDAC1", "IC50 [nM]": 2.6}
{"SMILES": "NC/C(=C\\F)COc1cccc(Cn2c(=S)[nH]c(=O)c3[nH]cnc32)c1", "target": "Protein-lysine 6-oxidase (Homo sapiens, UniProt P28300)", "IC50 [nM]": "> 30000"}
{"SMILES": "COc1ccc(N(Cc2nc(-c3ccc(F)cc3)cs2)C(=O)CCCCCC(=O)NO)cc1", "target": "HDAC1", "IC50 [nM]": 0.9}
{"SMILES": "Cc1ccc(Cn2nnc3c4ccccc4c(=O)[nH]c32)cc1", "target": "PARP10", "IC50 [nM]": 204}
